DAT uptake mod = modulates human dopamine transporter uptake under cocaine; 1.3% of 110,000 active; Q01959; LLC-PK1 hDAT cells, [14C]-dopamine uptake with cocaine IC80; actives deviate in either direction; B-score at 10 µM;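 active = Z score or B-score, a plate-position-corrected score, falls beyond the plate's 99.7% confidence bounds, in either direction; inactive = both scores lie inside the 99.7% bounds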;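 note: scored against the spread of the other compound wells on the same plate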
BAP1 block = inhibitors of human BAP1 deubiquitinase | recombinant BAP1, Ub-AMC hydrolysis fluorescence kinetic; hits give low values | calls only at 20 µM | 0.48% of 72,000 active | AID 436;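 active = activity remaining at or below 50% of control, provided the compound also passes the data quality filters; inactive = the rest, including low values that fail the filters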;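 note: 100% = DMSO wells rate and 0% = substrate alone blank rate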
HEK293 NFkB inh = inhibitors of the PMA/ionomycin-induced NF-kB reporter in HEK293 cells | HEK-293 NF-kB luciferase reporter, luminescence | inhibition, % at 3 µM | 0.21% of 62,000 active | AID 465;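 active = inhibition above the mean of all tested compounds plus 3 SD, cut at about 40% in these data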;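 note: 0% = stimulated DMSO wells and 100% = 10 µM reference inhibitor 5653914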
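Reagent: PMA plus ionomycin mix as NF-kB-activating stimulus. Assay system: NF-kB luciferase reporter HEK-293 cells. Technique: luminescence from luciferase substrate reagent. Incubation: 1 h compound pre-incubation, 16 h PMA/ionomycin at 37 °C. Benchmarks: DMSO only as uninhibited control, 10 µM reference inhibitor as full inhibition. Repeats: tested once.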
M1 agonist = M1 muscarinic receptor agonism | CHO-M1 cells, Fluo-4 calcium fluorescence, agonist mode; hits give high values | AID 626 | 3% of 64,000 active | B-score at 10 µM;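 active = fluorescence rise, raw or as B-score row- and column-corrected plate score, outside the 99.7% band of its plate's samples, either direction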
D1 allo mod = allosteric modulators of human D1 dopamine receptor. 5.9% of 58,000 active. B-score at 10 µM. HEK293 D1, CRE-luciferase, dopamine EC30 potentiation; actives deviate in either direction. AID 641;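 active = luminescence count or its row- and column-corrected plate score outside the 99.7% band of the plate's sample wells, on either side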
Target sequence (P21728 whole entry, looked up): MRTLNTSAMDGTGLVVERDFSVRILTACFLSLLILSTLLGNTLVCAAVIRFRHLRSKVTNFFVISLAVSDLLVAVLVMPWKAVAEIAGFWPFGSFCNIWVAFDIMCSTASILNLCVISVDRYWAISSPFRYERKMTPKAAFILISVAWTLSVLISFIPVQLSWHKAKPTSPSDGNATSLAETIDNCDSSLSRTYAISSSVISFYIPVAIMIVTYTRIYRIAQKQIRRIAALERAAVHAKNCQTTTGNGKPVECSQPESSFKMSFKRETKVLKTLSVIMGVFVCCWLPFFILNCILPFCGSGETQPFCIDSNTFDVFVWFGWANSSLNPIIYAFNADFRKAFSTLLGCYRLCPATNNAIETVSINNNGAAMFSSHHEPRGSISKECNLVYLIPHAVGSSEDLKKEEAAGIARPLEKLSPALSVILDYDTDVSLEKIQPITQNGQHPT
M1 antagonist = blocks the rat M1 muscarinic receptor response to acetylcholine; P08482; CHO-M1 cells, Fluo-4 calcium, ACh EC80 antagonist mode; hits give low values; B-score at 10 µM; 3.4% of 64,000 active;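 active = calcium fluorescence response, raw or row-and-column corrected B-score, differing from the plate sample mean either way at a set confidence level, mostly lower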
D1 mod confirm = confirmation of human D1 dopamine receptor allosteric modulators. shares compounds with D1 allo mod. HEK293 D1 CRE-luciferase, dopamine EC30 potentiation; hits give high values. luminescence at 10 µM. 88% of 2,200 active. AID 642;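 active = luminescence in either of two replicates above the same-plate mean plus 3 SD of the low-dose dopamine control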
D1 ag no DA = secondary test of D1 modulators: activity without dopamine. 0.8% of 1,900 active. shares compounds with D1 allo mod. AID 646. HEK293 D1 CRE-luciferase, luminescence, no dopamine; hits give high values. luminescence at 10 µM; in the data active = luminescence above about 3900
Isoprot counter = counter-screen for D1 modulators: isoproterenol response in HEK293 cells; shares compounds with D1 allo mod; HEK293 D1 CRE-luciferase, isoproterenol EC30 counter-screen; calls only at 10 µM; 63% of 2,200 active; AID 647;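 active = luminescence in either replicate above plate mean of wells with a partly effective reference agonist dose plus 3 SD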;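 note: isoproterenol raises cAMP through native beta-adrenoceptor Gs so signal bypasses D1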
* = called active by the depositor; i = inactive; x = not tested or not shown; + = active, no number. A selection: hits, their analogues and other compounds. The true share with any hit is near 7.2%.

SMILES | DAT uptake mod | BAP1 block | HEK293 NFkB inh | M1 agonist | D1 allo mod | M1 antagonist | D1 mod confirm | D1 ag no DA | Isoprot counter
COC(=O)C1=C(NC(=O)NC(=O)N(C)S(=O)(=O)c2ccc(C)cc2)CCS1 | x | i | x | x | x | x | x | x | x
CCOc1ccc2[nH]c(=O)c(CN(Cc3cccs3)Cc3nnnn3C(C)(C)CC)cc2c1 | 0.41 | x | 7 | 0.92 | 1.1 | 0.77 | x | x | x
CCOC(=O)c1c(C)nc(-c2ccccc2)nc1NC(C)=O | 0.67 | i | -7 | -0.24 | 0.58 | -0.089 | x | x | x
COc1cc2nc3c4ccccc4n(CCC(C)C)c3nc2cc1OC | x | i | x | x | x | x | x | x | x
CCOc1ncccc1C(=O)OCc1nnc(-c2ccccc2)o1 | 0.052 | i | -2 | -0.19 | 4.1* | 1.4 | 13008* | 1620 | i
CCOc1ccc(C(C)=O)cc1COC(=O)C1=COCCO1 | 1.3 | i | 11 | 0.083 | 4.7* | 0.2 | 12532* | 1772 | +
Cc1ccc(S(=O)(=O)N2CCOCC2)cc1C(=O)O | -0.58 | i | -4 | -0.038 | -0.31 | -0.55 | x | x | x
CCCn1c(SCC(=O)Nc2ccccc2C(=O)OC)nc2c1c(=O)n(C)c(=O)n2C | -0.42 | i | 10 | -0.056 | 8.5* | -0.79 | 12220* | 1740 | +
Cc1noc(C)c1CSc1nnc2n(-c3ccccc3)c(=O)c3ccccc3n12 | x | i | 11 | 1.1 | -0.58 | -1.7 | x | x | x
COc1ccc(-c2coc3cc(O)ccc3c2=O)cc1OC | 0.003 | i | 6 | -1.8 | 4.6* | 0.9 | 9756* | 1616 | i
COc1ccccc1C(=O)NCCNC(=O)c1ccco1 | -0.1 | i | 15 | -0.33 | 0.97 | -0.56 | x | x | x
Cc1cccc(CSC2=NCCN2C(=O)c2ccco2)c1 | 1.4 | i | 12 | 0.051 | 3.8* | -1.1 | 9944* | 1728 | i
Nc1nnc(-c2ccccc2)c(-c2ccccc2)n1 | 0.061 | i | 6 | -0.37 | 20* | 0.087 | 20640* | 1704 | +
Cc1nc(SCC#N)c2c3c(sc2n1)CCC3 | -0.086 | i | 6 | -0.22 | x | 0.26 | x | x | x
CCOC(=O)C1CCCN(c2c(NCC3CCCN3CC)c(=O)c2=O)C1 (centres undefined) | 0.19 | i | 0 | 0.098 | -0.24 | -0.2 | x | x | x
Cn1ccnc1Sc1nc(Nc2cccc(Cl)c2)nc(N2CCOCC2)n1 | 1.5 | i | 5 | 0.49 | 8.4* | 0.68 | 15596* | 1596 | +
CCOc1cccc2cc(C(=O)Nc3cc(C)on3)c(=O)oc12 | -0.57 | x | 8 | -0.57 | 2.6* | -0.84 | 4892 | 1608 | i
CCn1c(N2CCN(CC(=O)Nc3cccc(C)c3C)CC2)nc2ccccc21 | 1.2 | i | 10 | -0.64 | 0.0047 | 0.61 | x | x | x
CC1=C(C(=O)OCCc2ccccc2)C(c2ccccc2[N+](=O)[O-])C2=C(CCCC2=O)N1 (centres undefined) | x | i | x | x | x | x | x | x | x
COc1ccc(C2=NOC(C(=O)Nc3ccc(C(C)=O)cc3)C2)cc1OC (centres undefined) | 1.8 | i | 3 | 0.025 | 5* | 0.26 | 8288* | x | +
CCOc1cc2[nH]c(=O)n(CCCN3CCCC3=O)c(=O)c2cc1OCC | 0.075 | i | 7 | -0.11 | 2.7* | 0.75 | 6760* | x | i
CCCC(=O)Nc1nc(C)c(-c2csc(Nc3ccccc3OC)n2)s1 | 0.35 | x | x | x | x | x | x | x | x
O=C1C(C=Nc2ccccc2)=C(O)c2ccccc21 | -1.1 | x | x | x | x | x | x | x | x
Cn1cnc2c1c(=O)n(Cc1ccc(F)cc1Cl)c(=O)n2C | -1.2 | i | 12 | -0.13 | 4* | -0.048 | 6528* | 1544 | i
O=C(O)c1ccc([N+](=O)[O-])c2c1NC(C(=O)O)C1CC=CC21 (centres undefined) | x | i | x | x | x | x | x | x | x
SMILES | DAT uptake mod | BAP1 block | HEK293 NFkB inh | M1 agonist | D1 allo mod | M1 antagonist | D1 mod confirm | D1 ag no DA | Isoprot counter
c1ccc(Cn2c(NCc3ccco3)nc3ccccc32)cc1 | -0.36 | i | 17 | -0.38 | 12* | -0.78 | 14512* | 1716 | i
O=C(NCCNC(=O)C(c1ccccc1)c1ccccc1)c1ccco1 | 0.79 | i | 12 | -0.21 | 5.3* | 0.49 | 6392* | x | i
CCOC(=O)c1c(C)nc(-c2ccccc2)nc1N | 0.59 | i | -21 | 0.46 | 4.1* | 0.63 | 8680* | 1600 | +
Cc1nnc(NC(=O)C(C)C)s1 | x | i | x | x | x | x | x | x | x
COc1ccccc1Nc1nc(N)nc(CSc2nncn2C)n1 | -0.073 | i | 4 | 0.4 | 12* | 0.24 | 6088 | x | i
COc1ccc(S(=O)(=O)Nc2cccc(C(=O)O)c2)cc1C(=O)O | x | i | x | x | x | x | x | x | x
Cc1ccc2c(c1)c1ncnc(N3CCOCC3)c1n2C | x | i | -3 | -0.99 | 1.4 | 0.074 | x | x | x
CC(C#N)Sc1ncnc2sc3c(c12)CCC3 (centres undefined) | 0.14 | i | 27 | 0.28 | 6.3* | -0.083 | 21012* | 1792 | +
COc1ccc(-c2nnc(-c3cccnc3)o2)cc1OC | -0.055 | i | 11 | 1.3 | 4.1* | 0.035 | 8388* | x | +
COc1ccc(-c2nnc3sc(-c4cccs4)nn23)cc1OC | -0.034 | i | 2 | 4.5 | 5* | -0.78 | 12160* | x | +
CCC(=O)Nc1cccc(NC(=O)c2cc3ccccc3o2)c1 | x | i | -35 | 1.2 | 5.1* | 0.063 | 3904* | 1572 | i
CCCCOc1ccc(S(=O)(=O)NC(=O)NCc2ccc(OCCC)cc2)cc1 | 0.7 | x | x | x | x | x | x | x | x
N#CC1=C(N)N(c2ccccc2)C2=C(C(=O)CCC2)C1c1ccsc1 (centres undefined) | -0.022 | i | -1 | 0.65 | 8.3* | 0.6 | 17976* | 1976 | i
CC(C)Cc1nc(N2CCN(C(=O)C(C)C)CC2)c(C#N)c2c1CCC2 | 1.7 | i | x | 2.5 | 4.5* | 0.57 | 7400* | 1544 | i
c1ccc(-c2nn3c(-c4ccccc4)nnc3s2)cc1 | -0.015 | i | 11 | 0.08 | 6.3* | 1.1 | 14100* | 1944 | i
O=C(Nc1cccc2ccccc12)c1cnn2c(C(F)(F)F)cc(-c3ccccc3)nc12 | x | i | x | x | x | x | x | x | x
Fc1ccc(-c2cc(C(F)(F)F)nc(NCC3CCCO3)n2)cc1 (centres undefined) | -0.83 | i | 7 | 0.58 | 5.5* | -0.087 | 8052* | x | i
CCn1c(SCC#N)nc2c(c1=O)C1(CCCC1)Cc1ccccc1-2 | -1.2 | i | 15 | -0.54 | 2.5* | 0.012 | 7420* | x | i
N/C(=N/O)c1nc(N2CCCCC2)nc(N2CCCCC2)n1 | 1.7 | i | 5 | 0.84 | 5.2* | -1.3 | 18416* | 1644 | +
CC(C)Nc1nc(-c2ccccc2)nc(-n2ccnc2)n1 | -0.18 | i | -2 | 6.9e-05 | 11* | 0.41 | 23348* | 1840 | +

Source: PubChem BioAssay (several laboratories)
